Results reported in ChEMBL document CHEMBL4699588, “Structure-Activity Relationships of Noncovalent Immunoproteasome β5i-Selective Dipeptides” (J Med Chem, 2020).
The source made the active and inactive calls. The rule behind the calls is not given here.

Target: T1, Proteasome Macropain subunit MB1 (Homo sapiens, UniProt P28074)
T1 sequence (P28074 whole entry): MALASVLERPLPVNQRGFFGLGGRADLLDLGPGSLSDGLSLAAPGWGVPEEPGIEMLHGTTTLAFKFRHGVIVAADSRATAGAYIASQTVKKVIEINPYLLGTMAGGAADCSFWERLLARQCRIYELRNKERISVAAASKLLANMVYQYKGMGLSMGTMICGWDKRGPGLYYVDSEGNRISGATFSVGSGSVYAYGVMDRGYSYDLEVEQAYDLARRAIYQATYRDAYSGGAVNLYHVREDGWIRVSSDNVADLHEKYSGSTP
Test: Inhibition of human constitutive 20S proteasome beta 5 chymotrypsin-like activity
Conditions: not given
How it was run: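 Purified human proteasomes were used in a 96-well format assay: immunoproteasome i-20S from PBMC and constitutive c-20S from red blood cells. The readout was fluorogenic AMC peptide substrate cleavage on a plate reader, and IC50 values were determined from it.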

| Compound | IC50 |
| --- | --- |
| COC[C@H](NC(=O)[C@H](CC(=O)N(C)C)NC(=O)CCc1ccccc1)C(=O)NCc1cccc2ccccc12 | > 100000 nM |

Species: Homo sapiens
Test: Selectivity index, ratio of IC50 for inhibition of human constitutive 20S proteasome beta 5 chymotrypsin-like activity to IC50 for inhibition of human 20S immunoproteasome beta 5 chymotrypsin-like activity
Conditions: not given

| Compound | Ratio IC50 |
| --- | --- |
| COC[C@H](NC(=O)[C@H](CC(=O)NC(C)(C)C)NC(=O)CCc1ccccc1)C(=O)NCc1cccc2ccccc12 | 71 |
| COC[C@H](NC(=O)[C@H](CC(=O)N1CCCC1)NC(=O)CCc1ccccc1)C(=O)NCc1cccc2ccccc12 | 28 |
| CCN(CC)C(=O)C[C@H](NC(=O)CCc1ccccc1)C(=O)N[C@@H](COC)C(=O)NCc1cccc2ccccc12 | 8 |
| COC[C@H](NC(=O)[C@H](CC(=O)NC(C)(C)C)NC(=O)c1cc(C)on1)C(=O)NCc1cccc2ccccc12 | 274 |
| COC[C@H](NC(=O)[C@H](CC(=O)N1CCCCC1)NC(=O)CCc1ccccc1)C(=O)NCc1cccc2ccccc12 | 58 |
| COC[C@H](NC(=O)[C@H](CC(=O)N(C)C)NC(=O)CCc1ccccc1)C(=O)NCc1cccc2ccccc12 | > 9 |

Target: T2, Proteasome subunit beta type-9 (Homo sapiens) (UniProt P28065)
T2 sequence (whole entry): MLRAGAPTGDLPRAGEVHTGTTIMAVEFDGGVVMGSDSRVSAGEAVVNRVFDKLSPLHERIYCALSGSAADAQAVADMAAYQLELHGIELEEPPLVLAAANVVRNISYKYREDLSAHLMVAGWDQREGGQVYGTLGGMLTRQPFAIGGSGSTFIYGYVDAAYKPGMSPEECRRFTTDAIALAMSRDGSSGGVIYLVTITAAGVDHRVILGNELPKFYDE
Test: Inhibition of human 20S immunoproteasome beta 1 at 33.3 uM relative to control
Conditions: not given

| Compound | inhibition |
| --- | --- |
| Cc1cc(C(=O)N[C@@H](CCC(=O)NC(C)(C)C)C(=O)N[C@@H](C)C(=O)NCc2ccc(F)c3ccccc23)no1 | < 50% |
| C[C@H](NC(=O)[C@H](CC(=O)NC(C)(C)C)NC(=O)C(=O)c1c[nH]c2ccccc12)C(=O)NCc1cccc2ccccc12 | < 50% |
| COC[C@H](NC(=O)[C@H](CC(=O)NC(C)(C)C)NS(=O)(=O)c1ccc(C)cc1)C(=O)NCc1ccc(F)c2ccccc12 | < 50% |
| Cc1ccc(S(=O)(=O)N[C@@H](CCC(=O)NC(C)(C)C)C(=O)N[C@@H](C)C(=O)NCc2ccc(F)c3ccccc23)cc1 | < 50% |
| COC[C@H](NC(=O)[C@H](CCC(=O)NC(C)(C)C)NS(=O)(=O)c1ccc(C)cc1)C(=O)NCc1ccc(F)c2ccccc12 | < 50% |

Target: T3, Proteasome subunit beta type-10 (Homo sapiens) (UniProt P40306)
T3 sequence (whole entry): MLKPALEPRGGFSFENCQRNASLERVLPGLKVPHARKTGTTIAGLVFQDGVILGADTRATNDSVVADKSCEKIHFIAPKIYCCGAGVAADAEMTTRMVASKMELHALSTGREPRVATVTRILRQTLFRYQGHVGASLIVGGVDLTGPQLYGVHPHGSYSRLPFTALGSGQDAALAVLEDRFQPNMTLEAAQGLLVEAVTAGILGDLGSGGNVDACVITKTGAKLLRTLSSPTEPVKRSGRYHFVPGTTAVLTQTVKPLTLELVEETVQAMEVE
Test: Inhibition of human 20S immunoproteasome beta 2 at 33.3 uM relative to control
Conditions: not given

| Compound | inhibition |
| --- | --- |
| Cc1cc(C(=O)N[C@@H](CCC(=O)NC(C)(C)C)C(=O)N[C@@H](C)C(=O)NCc2ccc(F)c3ccccc23)no1 | < 50% |
| C[C@H](NC(=O)[C@H](CC(=O)NC(C)(C)C)NC(=O)C(=O)c1c[nH]c2ccccc12)C(=O)NCc1cccc2ccccc12 | < 50% |
| COC[C@H](NC(=O)[C@H](CC(=O)NC(C)(C)C)NS(=O)(=O)c1ccc(C)cc1)C(=O)NCc1ccc(F)c2ccccc12 | < 50% |
| Cc1ccc(S(=O)(=O)N[C@@H](CCC(=O)NC(C)(C)C)C(=O)N[C@@H](C)C(=O)NCc2ccc(F)c3ccccc23)cc1 | < 50% |
| COC[C@H](NC(=O)[C@H](CCC(=O)NC(C)(C)C)NS(=O)(=O)c1ccc(C)cc1)C(=O)NCc1ccc(F)c2ccccc12 | < 50% |

Test system: not listed separately
Test: Inhibition of anti-CD3 antibody-stimulated T cell proliferation in human PBMCs
Type: functional, tissue-based
Conditions: PBMC

| Compound | EC50 |
| --- | --- |
| Cc1cc(C(=O)N[C@@H](CCC(=O)NC(C)(C)C)C(=O)N[C@@H](C)C(=O)NCc2ccc(F)c3ccccc23)no1 | 73 nM |
| C[C@H](NC(=O)[C@H](CC(=O)NC(C)(C)C)NC(=O)C(=O)c1c[nH]c2ccccc12)C(=O)NCc1cccc2ccccc12 | 21 nM |
| COC[C@H](NC(=O)[C@H](CC(=O)NC(C)(C)C)NS(=O)(=O)c1ccc(C)cc1)C(=O)NCc1ccc(F)c2ccccc12 | 73 nM |
| Cc1ccc(S(=O)(=O)N[C@@H](CCC(=O)NC(C)(C)C)C(=O)N[C@@H](C)C(=O)NCc2ccc(F)c3ccccc23)cc1 | 39 nM |
| COC[C@H](NC(=O)[C@H](CCC(=O)NC(C)(C)C)NS(=O)(=O)c1ccc(C)cc1)C(=O)NCc1ccc(F)c2ccccc12 | 18 nM |

Target: Trypsin (Homo sapiens) (UniProt P07477+P07478+P35030)
Test: Inhibition of trypsin (unknown origin) at 11.1 to 100 uM
Conditions: dose 11.1-100 µM

| Compound | inhibition |
| --- | --- |
| Cc1cc(C(=O)N[C@@H](CCC(=O)NC(C)(C)C)C(=O)N[C@@H](C)C(=O)NCc2ccc(F)c3ccccc23)no1 | inactive |
| C[C@H](NC(=O)[C@H](CC(=O)NC(C)(C)C)NC(=O)C(=O)c1c[nH]c2ccccc12)C(=O)NCc1cccc2ccccc12 | inactive |
| COC[C@H](NC(=O)[C@H](CC(=O)NC(C)(C)C)NS(=O)(=O)c1ccc(C)cc1)C(=O)NCc1ccc(F)c2ccccc12 | inactive |
| Cc1ccc(S(=O)(=O)N[C@@H](CCC(=O)NC(C)(C)C)C(=O)N[C@@H](C)C(=O)NCc2ccc(F)c3ccccc23)cc1 | inactive |
| COC[C@H](NC(=O)[C@H](CCC(=O)NC(C)(C)C)NS(=O)(=O)c1ccc(C)cc1)C(=O)NCc1ccc(F)c2ccccc12 | inactive |

Target: Procathepsin L (Homo sapiens) (UniProt P07711)
Test: Inhibition of cathepsin L (unknown origin) at 11.1 to 100 uM
Conditions: dose 11.1-100 µM

Procathepsin L (Homo sapiens), sequence (P07711 114-333 limits assumed): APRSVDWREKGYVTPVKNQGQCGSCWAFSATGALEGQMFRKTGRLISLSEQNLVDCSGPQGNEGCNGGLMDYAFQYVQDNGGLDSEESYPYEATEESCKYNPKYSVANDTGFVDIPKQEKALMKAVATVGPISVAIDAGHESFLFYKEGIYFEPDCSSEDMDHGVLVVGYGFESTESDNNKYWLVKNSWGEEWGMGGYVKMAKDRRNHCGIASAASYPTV

| Compound | inhibition |
| --- | --- |
| Cc1cc(C(=O)N[C@@H](CCC(=O)NC(C)(C)C)C(=O)N[C@@H](C)C(=O)NCc2ccc(F)c3ccccc23)no1 | inactive |
| C[C@H](NC(=O)[C@H](CC(=O)NC(C)(C)C)NC(=O)C(=O)c1c[nH]c2ccccc12)C(=O)NCc1cccc2ccccc12 | Active |
| COC[C@H](NC(=O)[C@H](CC(=O)NC(C)(C)C)NS(=O)(=O)c1ccc(C)cc1)C(=O)NCc1ccc(F)c2ccccc12 | inactive |
| Cc1ccc(S(=O)(=O)N[C@@H](CCC(=O)NC(C)(C)C)C(=O)N[C@@H](C)C(=O)NCc2ccc(F)c3ccccc23)cc1 | inactive |
| COC[C@H](NC(=O)[C@H](CCC(=O)NC(C)(C)C)NS(=O)(=O)c1ccc(C)cc1)C(=O)NCc1ccc(F)c2ccccc12 | inactive |

Species: Homo sapiens
Test: Inhibition of alpha-chymotrypsin (unknown origin) at 11.1 to 100 uM
Conditions: dose 11.1-100 µM

| Compound | inhibition |
| --- | --- |
| Cc1cc(C(=O)N[C@@H](CCC(=O)NC(C)(C)C)C(=O)N[C@@H](C)C(=O)NCc2ccc(F)c3ccccc23)no1 | inactive |
| C[C@H](NC(=O)[C@H](CC(=O)NC(C)(C)C)NC(=O)C(=O)c1c[nH]c2ccccc12)C(=O)NCc1cccc2ccccc12 | Active |
| COC[C@H](NC(=O)[C@H](CC(=O)NC(C)(C)C)NS(=O)(=O)c1ccc(C)cc1)C(=O)NCc1ccc(F)c2ccccc12 | inactive |
| Cc1ccc(S(=O)(=O)N[C@@H](CCC(=O)NC(C)(C)C)C(=O)N[C@@H](C)C(=O)NCc2ccc(F)c3ccccc23)cc1 | inactive |
| COC[C@H](NC(=O)[C@H](CCC(=O)NC(C)(C)C)NS(=O)(=O)c1ccc(C)cc1)C(=O)NCc1ccc(F)c2ccccc12 | inactive |

Target: proteasome subunit beta type-6, β1c, PSMB6 (Homo sapiens) (UniProt P28072)
Test: Inhibition of human 20S constitutive proteasome beta 1 at 33.3 uM relative to control
Conditions: not given

proteasome subunit beta type-6, β1c, PSMB6 (Homo sapiens), sequence (P28072 whole entry, looked up): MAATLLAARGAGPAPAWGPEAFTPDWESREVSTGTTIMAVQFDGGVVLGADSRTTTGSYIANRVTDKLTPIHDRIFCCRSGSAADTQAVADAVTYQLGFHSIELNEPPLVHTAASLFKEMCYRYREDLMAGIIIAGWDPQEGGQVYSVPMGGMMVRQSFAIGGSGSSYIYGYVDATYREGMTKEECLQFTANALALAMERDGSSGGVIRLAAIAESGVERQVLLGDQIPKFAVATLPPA

| Compound | inhibition |
| --- | --- |
| Cc1cc(C(=O)N[C@@H](CCC(=O)NC(C)(C)C)C(=O)N[C@@H](C)C(=O)NCc2ccc(F)c3ccccc23)no1 | < 50% |
| C[C@H](NC(=O)[C@H](CC(=O)NC(C)(C)C)NC(=O)C(=O)c1c[nH]c2ccccc12)C(=O)NCc1cccc2ccccc12 | < 50% |
| COC[C@H](NC(=O)[C@H](CC(=O)NC(C)(C)C)NS(=O)(=O)c1ccc(C)cc1)C(=O)NCc1ccc(F)c2ccccc12 | < 50% |
| Cc1ccc(S(=O)(=O)N[C@@H](CCC(=O)NC(C)(C)C)C(=O)N[C@@H](C)C(=O)NCc2ccc(F)c3ccccc23)cc1 | < 50% |
| COC[C@H](NC(=O)[C@H](CCC(=O)NC(C)(C)C)NS(=O)(=O)c1ccc(C)cc1)C(=O)NCc1ccc(F)c2ccccc12 | < 50% |

Target: proteasome subunit beta type-7, β2c, PSMB7 (Homo sapiens) (UniProt Q99436)
Test: Inhibition of human 20S constitutive proteasome beta 2 at 33.3 uM relative to control
Conditions: not given

proteasome subunit beta type-7, β2c, PSMB7 (Homo sapiens), sequence (Q99436 whole entry, looked up): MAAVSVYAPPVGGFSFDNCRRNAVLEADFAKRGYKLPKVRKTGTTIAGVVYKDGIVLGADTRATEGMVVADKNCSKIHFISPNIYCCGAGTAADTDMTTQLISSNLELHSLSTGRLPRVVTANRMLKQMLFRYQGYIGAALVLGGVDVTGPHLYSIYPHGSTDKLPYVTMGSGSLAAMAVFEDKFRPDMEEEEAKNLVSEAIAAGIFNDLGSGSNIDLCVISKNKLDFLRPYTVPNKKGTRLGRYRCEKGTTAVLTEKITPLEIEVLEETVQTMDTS

| Compound | inhibition |
| --- | --- |
| Cc1cc(C(=O)N[C@@H](CCC(=O)NC(C)(C)C)C(=O)N[C@@H](C)C(=O)NCc2ccc(F)c3ccccc23)no1 | < 50% |
| C[C@H](NC(=O)[C@H](CC(=O)NC(C)(C)C)NC(=O)C(=O)c1c[nH]c2ccccc12)C(=O)NCc1cccc2ccccc12 | < 50% |
| COC[C@H](NC(=O)[C@H](CC(=O)NC(C)(C)C)NS(=O)(=O)c1ccc(C)cc1)C(=O)NCc1ccc(F)c2ccccc12 | < 50% |
| Cc1ccc(S(=O)(=O)N[C@@H](CCC(=O)NC(C)(C)C)C(=O)N[C@@H](C)C(=O)NCc2ccc(F)c3ccccc23)cc1 | < 50% |
| COC[C@H](NC(=O)[C@H](CCC(=O)NC(C)(C)C)NS(=O)(=O)c1ccc(C)cc1)C(=O)NCc1ccc(F)c2ccccc12 | < 50% |
